Measurements reported in ChEMBL document CHEMBL4689842, “EUbOPEN Chemogenomics Library wave 1” (2021).
Values joined by “and” are separate entries in the source; they are usually repeats but may differ in a detail not shown here. Equal entries are not always repeated.

Test system: HEK-293T
Assay: Multiplex assay against HEK293T;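 for Population Tubulin-Different-Phenotype (%): share of the cells with healthy nuclei that show this phenotype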
Type: toxicity, cell-based
Settings: human
Outline: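 Cells were classed with CellPathfinder machine-learning gating, first as Hoechst high-intensity objects or normal cells, then (normal cells) as healthy, pyknosed or fragmented nuclei, and finally (pyknosed cells) as mitotic or apoptotic. Staining of live cells at seeding used Hoechst33342, BioTracker Green Microtubule Cytoskeleton Dye, MitoTracker Red and Annexin V Alexa Fluor 680, with imaging on a CQ1 microscope at 37°C and 5% CO2 after compound addition. Tubulin, mitochondrial-mass and membrane-permeability phenotypes are per cents of healthy-nucleus cells.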

[1] = 12 h, 1 µM, compound concentration 1 uM, replicate 1
[2] = 12 h, 1 µM, compound concentration 1 uM, replicate 2
[3] = 12 h, 10 µM, compound concentration 10 uM, replicate 1
[4] = 12 h, 10 µM, compound concentration 10 uM, replicate 2
[5] = 24 h, 1 µM, compound concentration 1 uM, replicate 1
[6] = 24 h, 1 µM, compound concentration 1 uM, replicate 2
[7] = 24 h, 10 µM, compound concentration 10 uM, replicate 1
[8] = 24 h, 10 µM, compound concentration 10 uM, replicate 2
[9] = 48 h, 1 µM, compound concentration 1 uM, replicate 1
[10] = 48 h, 1 µM, compound concentration 1 uM, replicate 2
[11] = 48 h, 10 µM, compound concentration 10 uM, replicate 1
[12] = 48 h, 10 µM, compound concentration 10 uM, replicate 2

Compound: Cc1c(-c2ccc(O)cc2)n(Cc2ccc(OCCN3CCCCCC3)cc2)c2ccc(O)cc12 [BAZEDOXIFENE]
- Population Apoptotic (%) [1]: 40%
- Population Fragmented Nuclei (%) [1]: 15%
- Population Healthy Nuclei (%) [1]: 32%
- Population Hoechst High Intensity Objects (%) [1]: 16%
- Population Membrane Permeable-Phenotype (%) [1]: 0%
- Population Mitochondria Different-Phenotype (%) [1]: 93%
- Population Mitotic Cells (%) [1]: 59%
- Population Normal (%) [1]: 83%
- Population Pyknosed Nuclei (%) [1]: 52%
- Population Tubulin-Different-Phenotype (%) [1]: 77%
- Population Apoptotic (%) [2]: 12%
- Population Fragmented Nuclei (%) [2]: 10%
- Population Healthy Nuclei (%) [2]: 43%
- Population Hoechst High Intensity Objects (%) [2]: 6%
- Population Membrane Permeable-Phenotype (%) [2]: 11%
- Population Mitochondria Different-Phenotype (%) [2]: 36%
- Population Mitotic Cells (%) [2]: 87%
- Population Normal (%) [2]: 93%
- Population Pyknosed Nuclei (%) [2]: 46%
- Population Tubulin-Different-Phenotype (%) [2]: 38%
- Total Cell Count [2]: 168
- Population Fragmented Nuclei (%) [3]: 14%
- Population Healthy Nuclei (%) [3]: 8%
- Population Hoechst High Intensity Objects (%) [3]: 21%
- Population Membrane Permeable-Phenotype (%) [3]: 0%
- Population Mitochondria Different-Phenotype (%) [3]: 90%
- Population Normal (%) [3]: 78%
- Population Pyknosed Nuclei (%) [3]: 77%
- Population Tubulin-Different-Phenotype (%) [3]: 72%
- Total Cell Count [3]: 161
- Population Apoptotic (%) [4]: 88%
- Population Fragmented Nuclei (%) [4]: 9%
- Population Healthy Nuclei (%) [4]: 7%
- Population Hoechst High Intensity Objects (%) [4]: 10%
- Population Membrane Permeable-Phenotype (%) [4]: 10%
- Population Mitochondria Different-Phenotype (%) [4]: 100%
- Population Mitotic Cells (%) [4]: 11%
- Population Normal (%) [4]: 89%
- Population Pyknosed Nuclei (%) [4]: 83%
- Population Tubulin-Different-Phenotype (%) [4]: 100%
- Total Cell Count [4]: 159
- Population Apoptotic (%) [5]: 44%
- Population Fragmented Nuclei (%) [5]: 13%
- Population Healthy Nuclei (%) [5]: 45%
- Population Hoechst High Intensity Objects (%) [5]: 13%
- Population Membrane Permeable-Phenotype (%) [5]: 5%
- Population Mitochondria Different-Phenotype (%) [5]: 84%
- Population Mitotic Cells (%) [5]: 55%
- Population Normal (%) [5]: 86%
- Population Pyknosed Nuclei (%) [5]: 40%
- Population Tubulin-Different-Phenotype (%) [5]: 54%
- Total Cell Count [5]: 180
- Population Apoptotic (%) [6]: 18%
- Population Fragmented Nuclei (%) [6]: 8%
- Population Healthy Nuclei (%) [6]: 50%
- Population Hoechst High Intensity Objects (%) [6]: 8%
- Population Membrane Permeable-Phenotype (%) [6]: 9%
- Population Mitochondria Different-Phenotype (%) [6]: 40%
- Population Mitotic Cells (%) [6]: 81%
- Population Normal (%) [6]: 91%
- Population Tubulin-Different-Phenotype (%) [6]: 53%
- Total Cell Count [6]: 207
- Population Apoptotic (%) [7]: 96%
- Population Fragmented Nuclei (%) [7]: 13%
- Population Healthy Nuclei (%) [7]: 9%
- Population Hoechst High Intensity Objects (%) [7]: 21%
- Population Membrane Permeable-Phenotype (%) [7]: 0%
- Population Mitochondria Different-Phenotype (%) [7]: 100%
- Population Mitotic Cells (%) [7]: 3%
- Population Normal (%) [7]: 78%
- Population Pyknosed Nuclei (%) [7]: 76%
- Population Tubulin-Different-Phenotype (%) [7]: 92%
- Total Cell Count [7]: 175
- Population Apoptotic (%) [8]: 90%
- Population Fragmented Nuclei (%) [8]: 9%
- Population Healthy Nuclei (%) [8]: 5%
- Population Hoechst High Intensity Objects (%) [8]: 8%
- Population Membrane Permeable-Phenotype (%) [8]: 33%
- Population Mitochondria Different-Phenotype (%) [8]: 88%
- Population Mitotic Cells (%) [8]: 10%
- Population Normal (%) [8]: 91%
- Population Pyknosed Nuclei (%) [8]: 84%
- Population Tubulin-Different-Phenotype (%) [8]: 88%
- Total Cell Count [8]: 168
- Population Apoptotic (%) [9]: 39%
- Population Fragmented Nuclei (%) [9]: 14%
- Population Healthy Nuclei (%) [9]: 69%
- Population Hoechst High Intensity Objects (%) [9]: 9%
- Population Membrane Permeable-Phenotype (%) [9]: 3%
- Population Mitochondria Different-Phenotype (%) [9]: 41%
- Population Mitotic Cells (%) [9]: 60%
- Population Normal (%) [9]: 90%
- Population Pyknosed Nuclei (%) [9]: 16%
- Population Tubulin-Different-Phenotype (%) [9]: 40%
- Total Cell Count [9]: 275
- Population Apoptotic (%) [10]: 12%
- Population Fragmented Nuclei (%) [10]: 3%
- Population Healthy Nuclei (%) [10]: 75%
- Population Hoechst High Intensity Objects (%) [10]: 2%
- Population Membrane Permeable-Phenotype (%) [10]: 4%
- Population Mitochondria Different-Phenotype (%) [10]: 19%
- Population Mitotic Cells (%) [10]: 87%
- Population Normal (%) [10]: 97%
- Population Pyknosed Nuclei (%) [10]: 21%
- Population Tubulin-Different-Phenotype (%) [10]: 32%
- Total Cell Count [10]: 314
- Population Apoptotic (%) [11]: 91%
- Population Fragmented Nuclei (%) [11]: 22%
- Population Healthy Nuclei (%) [11]: 1%
- Population Hoechst High Intensity Objects (%) [11]: 23%
- Population Membrane Permeable-Phenotype (%) [11]: 0%
- Population Mitochondria Different-Phenotype (%) [11]: 100%
- Population Mitotic Cells (%) [11]: 8%
- Population Normal (%) [11]: 76%
- Population Pyknosed Nuclei (%) [11]: 75%
- Population Tubulin-Different-Phenotype (%) [11]: 50%
- Total Cell Count [11]: 178
- Population Apoptotic (%) [12]: 95%
- Population Fragmented Nuclei (%) [12]: 20%
- Population Healthy Nuclei (%) [12]: 6%
- Population Hoechst High Intensity Objects (%) [12]: 9%
- Population Membrane Permeable-Phenotype (%) [12]: 20%
- Population Mitochondria Different-Phenotype (%) [12]: 90%
- Population Mitotic Cells (%) [12]: 4%
- Population Normal (%) [12]: 90%
- Population Pyknosed Nuclei (%) [12]: 72%
- Population Tubulin-Different-Phenotype (%) [12]: 90%
- Total Cell Count [12]: 163

Compound: CNCc1ccc(-c2cc(-c3nc(-c4ccc(S(=O)(=O)C(C)C)cc4)cnc3N)on2)cc1 [BERZOSERTIB]
- Population Apoptotic (%) [1]: 44% and 25%
- Population Fragmented Nuclei (%) [1]: 94% and 79%
- Population Hoechst High Intensity Objects (%) [1]: 36% and 50%
- Population Membrane Permeable-Phenotype (%) [1]: 31% and 34%
- Population Mitochondria Different-Phenotype (%) [1]: 9%
- Population Mitotic Cells (%) [1]: 55% and 75%
- Population Normal (%) [1]: 63% and 49%
- Population Tubulin-Different-Phenotype (%) [1]: 13%
- Total Cell Count [1]: 865 and 596
- Population Apoptotic (%) [2]: 14% and 11%
- Population Fragmented Nuclei (%) [2]: 66%
- Population Hoechst High Intensity Objects (%) [2]: 28% and 80%
- Population Mitochondria Different-Phenotype (%) [2]: 0% and 16%
- Population Mitotic Cells (%) [2]: 85% and 88%
- Population Tubulin-Different-Phenotype (%) [2]: 50% and 60%
- Total Cell Count [2]: 1257 and 695
- Population Apoptotic (%) [3]: 37% and 15%
- Population Fragmented Nuclei (%) [3]: 82% and 86%
- Population Healthy Nuclei (%) [3]: 12% and 7%
- Population Hoechst High Intensity Objects (%) [3]: 48% and 47%
- Population Membrane Permeable-Phenotype (%) [3]: 46% and 29%
- Population Mitochondria Different-Phenotype (%) [3]: 6% and 7%
- Population Mitotic Cells (%) [3]: 62% and 85%
- Population Normal (%) [3]: 51% and 52%
- Population Pyknosed Nuclei (%) [3]: 5%
- Population Tubulin-Different-Phenotype (%) [3]: 18% and 11%
- Total Cell Count [3]: 918 and 667
- Population Fragmented Nuclei (%) [4]: 95% and 56%
- Population Hoechst High Intensity Objects (%) [4]: 34% and 86%
- Population Mitochondria Different-Phenotype (%) [4]: 5% and 9%
- Population Mitotic Cells (%) [4]: 68% and 92%
- Population Tubulin-Different-Phenotype (%) [4]: 82% and 59%
- Total Cell Count [4]: 1271 and 770
- Population Apoptotic (%) [5]: 43% and 15%
- Population Fragmented Nuclei (%) [5]: 91% and 64%
- Population Hoechst High Intensity Objects (%) [5]: 39% and 65%
- Population Membrane Permeable-Phenotype (%) [5]: 50% and 21%
- Population Mitochondria Different-Phenotype (%) [5]: 7% and 13%
- Population Mitotic Cells (%) [5]: 56% and 84%
- Population Normal (%) [5]: 60% and 34%
- Population Pyknosed Nuclei (%) [5]: 3% and 9%
- Population Tubulin-Different-Phenotype (%) [5]: 30% and 11%
- Total Cell Count [5]: 826 and 568
- Population Hoechst High Intensity Objects (%) [6]: 33% and 85%
- Population Membrane Permeable-Phenotype (%) [6]: 33% and 60%
- Population Mitochondria Different-Phenotype (%) [6]: 4% and 6%
- Population Mitotic Cells (%) [6]: 87% and 97%
- Population Pyknosed Nuclei (%) [6]: 30%
- Population Tubulin-Different-Phenotype (%) [6]: 71% and 81%
- Total Cell Count [6]: 1330 and 870
- Population Fragmented Nuclei (%) [7]: 65% and 58%
- Population Healthy Nuclei (%) [7]: 16% and 26%
- Population Hoechst High Intensity Objects (%) [7]: 46% and 73%
- Population Membrane Permeable-Phenotype (%) [7]: 36% and 31%
- Population Mitotic Cells (%) [7]: 40% and 88%
- Population Normal (%) [7]: 53% and 26%
- Population Pyknosed Nuclei (%) [7]: 17% and 14%
- Population Tubulin-Different-Phenotype (%) [7]: 36% and 27%
- Total Cell Count [7]: 767 and 657
- Population Apoptotic (%) [8]: 23% and 0%
- Population Hoechst High Intensity Objects (%) [8]: 36% and 86%
- Population Membrane Permeable-Phenotype (%) [8]: 21% and 56%
- Population Mitochondria Different-Phenotype (%) [8]: 14%
- Population Mitotic Cells (%) [8]: 76% and 100%
- Population Tubulin-Different-Phenotype (%) [8]: 78% and 76%
- Total Cell Count [8]: 1281 and 924
